Experiments:
[1] = biological target: T1, Kappa-type opioid receptor (Homo sapiens, UniProt P41145); assay: Displacement of [3H]U69,593 from human recombinant kappa opioid receptor expressed in CHO cells after 2 hrs by liquid scintillation counting; format: cell-based
Summary of the method: (§1)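 Membranes from stably transfected hDOR-CHO or hKOR-CHO cells, washed in ice-cold 10 mM Tris-HCl pH 7.4. Binding in 50 mM Tris-HCl pH 7.4 with protease inhibitors, about 30 µg protein per tube. Radioligand about 2 nM against 10 drug concentrations, triplicate, 2 h at 25 °C, GF/B filtration.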

[2] = biological target: Delta-type opioid receptor (Homo sapiens, UniProt P41143); assay: Displacement of [3H]DADLE from human recombinant delta opioid receptor expressed in recombinant hDOR-CHO cells after 2 hrs by liquid scintillation counting; format: cell-based; summary of the method: as §1
Sequence of Delta-type opioid receptor (P41143 whole entry): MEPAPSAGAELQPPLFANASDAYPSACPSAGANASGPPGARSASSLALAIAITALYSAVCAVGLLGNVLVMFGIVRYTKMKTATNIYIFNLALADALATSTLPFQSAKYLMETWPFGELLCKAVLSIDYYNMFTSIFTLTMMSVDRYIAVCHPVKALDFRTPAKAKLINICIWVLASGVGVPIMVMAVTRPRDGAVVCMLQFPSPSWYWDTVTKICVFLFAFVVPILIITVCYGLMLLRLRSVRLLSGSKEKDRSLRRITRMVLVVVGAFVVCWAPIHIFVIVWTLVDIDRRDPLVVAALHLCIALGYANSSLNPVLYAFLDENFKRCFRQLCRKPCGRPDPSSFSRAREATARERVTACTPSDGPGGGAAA

Mu-type opioid receptor [3] = biological target: T2, Mu-type opioid receptor (Homo sapiens, UniProt P35372); assay: Displacement of [3H]DAMGO from human recombinant mu opioid receptor expressed in CHO cells after 2 hrs by liquid scintillation counting; format: cell-based
T2 sequence (P35372 whole entry): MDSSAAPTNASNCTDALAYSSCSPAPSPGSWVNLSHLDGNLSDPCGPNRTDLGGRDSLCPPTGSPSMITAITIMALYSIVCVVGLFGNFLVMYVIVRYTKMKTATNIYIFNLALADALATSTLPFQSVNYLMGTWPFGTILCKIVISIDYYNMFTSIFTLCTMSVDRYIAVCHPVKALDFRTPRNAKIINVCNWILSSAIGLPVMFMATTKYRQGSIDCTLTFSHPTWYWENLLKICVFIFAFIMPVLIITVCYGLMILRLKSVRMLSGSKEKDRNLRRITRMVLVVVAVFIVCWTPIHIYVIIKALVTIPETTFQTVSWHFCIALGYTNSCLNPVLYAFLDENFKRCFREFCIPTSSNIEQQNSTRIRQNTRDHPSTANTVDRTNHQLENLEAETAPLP

Homo sapiens [4] = species on record: Homo sapiens; assay: Selectivity ratio Ki for human delta opioid receptor to Ki for human mu opioid receptor
Summary of the method: (§2)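 Ki values from radioligand displacement on membranes of stably transfected human receptor CHO cells. […] Incubation 2 h at 25 °C, triplicate, filtration. Ki from pooled logistic IC50 by Cheng-Prusoff; ratio taken against the MOR Ki.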

[5] = biological target: T1, Kappa-type opioid receptor; details: CHO
Mu-type opioid receptor [6] = biological target: T2, Mu-type opioid receptor; assay: Ratio of morphine Ki to compound Ki for human mu opioid receptor
Mu-type opioid receptor [7] = biological target: T2, Mu-type opioid receptor; assay: Ratio of naloxone Ke to compound Ke for human mu opioid receptor
Homo sapiens [8] = species on record: Homo sapiens; assay: Selectivity ratio Ki for human kappa opioid receptor to Ki for human mu opioid receptor; summary of the method: as §2

T1 sequence (P41145 whole entry): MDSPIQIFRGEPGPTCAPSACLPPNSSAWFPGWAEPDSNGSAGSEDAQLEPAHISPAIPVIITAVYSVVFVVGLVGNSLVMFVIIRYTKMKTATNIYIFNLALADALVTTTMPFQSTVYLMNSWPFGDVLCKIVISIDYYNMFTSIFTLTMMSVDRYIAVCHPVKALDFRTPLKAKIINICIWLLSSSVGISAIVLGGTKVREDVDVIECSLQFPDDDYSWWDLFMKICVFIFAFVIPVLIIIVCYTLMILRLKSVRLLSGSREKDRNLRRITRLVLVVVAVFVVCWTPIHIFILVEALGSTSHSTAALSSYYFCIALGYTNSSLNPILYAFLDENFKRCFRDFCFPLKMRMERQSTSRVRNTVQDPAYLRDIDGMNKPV

For `CN1C[C@H]2Oc3c(O)cccc3[C@@]23CCC[C@@H]1C3` (relative stereo), which Ki [1] is on record?
Its Ki is > 40 µM.

And the Ki [2]?
The Ki was > 5.2 µM.

And the Ki (Mu-type opioid receptor [3])?
Its Ki is 0.619 µM.

What does the source list for `CN1C[C@H]2Oc3ccc(O)cc3[C@@]23CCC[C@@H]1C3` (relative stereo)?
Ki [1]: 1.08 µM; Ki [2]: > 5.2 µM; Ki (Mu-type opioid receptor [3]): 1.5 µM

Which Ki [1] does the source give for `Oc1ccc2c(c1)[C@]13CCC[C@H](C1)N(CCc1ccccc1)C[C@H]3O2` (relative stereo) here?
Its Ki is 1.23 µM.

And the Ki [2]?
Its Ki is 1.25 µM.

And the Ki (Mu-type opioid receptor [3])?
The Ki was 0.067 µM.

`Oc1cccc2c1O[C@@H]1CN(CCc3ccccc3)[C@@H]3CCC[C@]21C3` (relative stereo) was tested. Which Ki [1] did it give?
Its Ki is 0.051 µM.

And the Ki [2]?
The Ki was 1.23 µM.

And the Ratio Ki (Homo sapiens [4])?
The Ratio Ki was 1200.

And the Ke [5]?
Its Ke is 1.79 nM.

What about the Ratio Ki (Mu-type opioid receptor [6]) of the same compound?
The Ratio Ki was 2.

What about the Ratio Ke (Mu-type opioid receptor [7]) of the same compound?
The Ratio Ke was 3.

And the Ki (Mu-type opioid receptor [3])?
Its Ki is 0.0011 µM.

What about the Ratio Ki (Homo sapiens [8]) of the same compound?
Its Ratio Ki is 50.

Reference: ChEMBL document CHEMBL1811836, “Probes for narcotic receptor mediated phenomena. Part 42: synthesis and in vitro pharmacological characterization of the N-methyl and N-phenethyl analogues of the racemic ortho-c and para-c oxide-bridged phenylmorphans” (Bioorg Med Chem, 2011)
